According to ChEMBL document CHEMBL4699542, “Design and synthesis of novel methoxypyridine-derived gamma-secretase modulators” (Bioorg Med Chem, 2020):
Converted amounts (≈) assume the structure as drawn.

Assays:
[1] = Metabolic stability in mouse liver microsomes assessed as parent compound remaining at 1 uM incubated for 30 mins; format: ADME, Microsome; details: 0.5 h
How it was run: (§1)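 Test compound at 1 μM incubated 30 min with human, rat or mouse liver microsomes (1 mg/mL); parent remaining expressed as %.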

[2] = target: Cytochrome P450 2C9 (Homo sapiens, UniProt P11712); experiment: Inhibition of recombinant CYP2C9 (unknown origin) by fluorescence-based assay; format: ADME
How it was run: (§2)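 Recombinant CYP isoforms (five tested) screened for inhibition in fluorescence-based assays; IC50 in μM.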

[3] = target: Cytochrome P450 3A4 (Homo sapiens, UniProt P08684); experiment: Inhibition of recombinant CYP3A4 (unknown origin) by fluorescence-based assay; format: ADME
[4] = target: Gamma-secretase; experiment: Modulation of gamma secretase in human SH-SY5Y cells overexpressing wild type APP751 assessed as inhibition of amyloid beta (35 to 42 residues) formation incubated for overnight by ELISA; format: cell-based
How it was run: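 SHSY5Y-APP751 cells plated at 75K/well and incubated overnight at 37 °C, then treated 24 h over 10 concentrations ([…]–10 μM, 1:3.16 steps, in duplicate). Medium Aβ42 measured by sandwich ELISA (Aβ35–42 capture, AP-conjugated Aβ1–12 detection, CDP-Star luminescence) against an Aβ42 standard curve.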

[5] = Metabolic stability in rat liver microsomes assessed as parent compound remaining at 1 uM incubated for 30 mins; format: ADME, Microsome; details: 0.5 h; how it was run: as §1
[6] = target: Cytochrome P450 2C19 (Homo sapiens, UniProt P33261); experiment: Inhibition of recombinant CYP2C19 (unknown origin) by fluorescence-based assay; format: ADME; how it was run: as §2
[7] = Metabolic stability in human liver microsomes assessed as parent compound remaining at 1 uM incubated for 30 mins; format: ADME, Microsome; details: microsomes, 0.5 h, 1 µM; how it was run: as §1
[8] = Kinetic aqueous solubility of the compound in pH 7.4 PBS buffer by UV/Visible absorbance analysis; format: physicochemical; details: read-out: Kinetic_solubility
How it was run: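 Kinetic solubility determined in PBS at pH 7.4 by UV/Vis absorbance, reported in μM.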

[9] = target: Cytochrome P450 2D6 (Homo sapiens, UniProt P10635); experiment: Inhibition of recombinant CYP2D6 (unknown origin) by fluorescence-based assay; format: ADME; how it was run: as §2
[10] = target: T1, Cytochrome P450 1A2 (Homo sapiens, UniProt P05177); experiment: Inhibition of recombinant CYP1A2 (unknown origin) by fluorescence-based assay; format: ADME; how it was run: as §2
T1 sequence (P05177 whole entry): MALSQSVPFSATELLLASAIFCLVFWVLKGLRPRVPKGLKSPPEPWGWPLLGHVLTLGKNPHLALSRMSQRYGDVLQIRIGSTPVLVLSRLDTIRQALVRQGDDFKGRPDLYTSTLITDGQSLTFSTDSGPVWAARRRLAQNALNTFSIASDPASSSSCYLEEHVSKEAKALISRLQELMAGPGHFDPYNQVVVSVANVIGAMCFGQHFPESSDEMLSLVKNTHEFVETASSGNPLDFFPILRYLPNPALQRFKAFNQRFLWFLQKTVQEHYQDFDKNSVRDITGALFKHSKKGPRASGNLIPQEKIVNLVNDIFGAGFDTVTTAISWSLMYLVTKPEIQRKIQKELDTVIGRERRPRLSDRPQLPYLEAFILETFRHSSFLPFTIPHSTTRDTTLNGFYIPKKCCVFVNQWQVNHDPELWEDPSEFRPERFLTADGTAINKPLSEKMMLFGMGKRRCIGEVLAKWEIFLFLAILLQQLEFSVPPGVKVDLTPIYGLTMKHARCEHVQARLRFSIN

Chain of Cytochrome P450 3A4 (P08684 whole entry, the tested form may be a part): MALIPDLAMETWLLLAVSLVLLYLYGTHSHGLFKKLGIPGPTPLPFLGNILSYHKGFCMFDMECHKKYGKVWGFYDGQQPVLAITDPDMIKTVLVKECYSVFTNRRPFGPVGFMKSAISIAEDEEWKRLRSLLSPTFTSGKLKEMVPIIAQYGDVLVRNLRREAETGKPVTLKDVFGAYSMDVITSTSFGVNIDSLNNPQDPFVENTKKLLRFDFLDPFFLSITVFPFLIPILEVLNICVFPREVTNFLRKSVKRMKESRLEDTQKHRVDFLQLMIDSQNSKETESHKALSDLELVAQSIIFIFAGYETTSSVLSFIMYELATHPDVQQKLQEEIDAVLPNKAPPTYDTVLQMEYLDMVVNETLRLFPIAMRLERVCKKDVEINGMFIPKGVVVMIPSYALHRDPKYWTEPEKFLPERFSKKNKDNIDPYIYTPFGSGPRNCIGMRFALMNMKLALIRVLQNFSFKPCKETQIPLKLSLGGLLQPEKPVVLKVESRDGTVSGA
Chain of Cytochrome P450 2C9 (P11712 whole entry, canonical isoform): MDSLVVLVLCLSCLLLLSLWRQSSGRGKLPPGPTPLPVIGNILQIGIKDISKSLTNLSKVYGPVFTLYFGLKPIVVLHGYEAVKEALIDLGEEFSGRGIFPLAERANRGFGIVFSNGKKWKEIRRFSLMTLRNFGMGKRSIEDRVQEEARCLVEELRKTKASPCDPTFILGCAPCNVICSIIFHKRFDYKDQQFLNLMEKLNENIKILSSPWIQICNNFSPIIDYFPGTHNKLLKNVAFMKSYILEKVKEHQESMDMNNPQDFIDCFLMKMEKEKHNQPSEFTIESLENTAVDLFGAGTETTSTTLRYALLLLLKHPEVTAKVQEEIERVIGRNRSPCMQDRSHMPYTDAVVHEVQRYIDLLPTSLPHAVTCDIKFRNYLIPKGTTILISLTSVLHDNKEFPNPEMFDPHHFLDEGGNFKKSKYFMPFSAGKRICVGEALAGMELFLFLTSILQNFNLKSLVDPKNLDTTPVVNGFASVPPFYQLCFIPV
Chain of Cytochrome P450 2D6 (P10635 whole entry): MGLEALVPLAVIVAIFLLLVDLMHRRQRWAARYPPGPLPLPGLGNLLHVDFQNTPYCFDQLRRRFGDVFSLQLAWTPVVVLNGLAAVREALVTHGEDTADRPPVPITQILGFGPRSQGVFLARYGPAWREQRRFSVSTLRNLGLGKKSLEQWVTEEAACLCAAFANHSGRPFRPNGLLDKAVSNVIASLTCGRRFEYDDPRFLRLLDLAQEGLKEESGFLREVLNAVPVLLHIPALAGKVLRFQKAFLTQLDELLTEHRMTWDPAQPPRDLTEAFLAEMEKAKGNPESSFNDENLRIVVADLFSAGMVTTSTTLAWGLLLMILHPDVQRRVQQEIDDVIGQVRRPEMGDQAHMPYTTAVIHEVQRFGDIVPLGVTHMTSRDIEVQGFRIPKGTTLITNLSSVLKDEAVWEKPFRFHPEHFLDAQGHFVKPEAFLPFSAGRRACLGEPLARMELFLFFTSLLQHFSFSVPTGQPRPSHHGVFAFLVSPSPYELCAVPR
Chain of Cytochrome P450 2C19 (P33261 whole entry): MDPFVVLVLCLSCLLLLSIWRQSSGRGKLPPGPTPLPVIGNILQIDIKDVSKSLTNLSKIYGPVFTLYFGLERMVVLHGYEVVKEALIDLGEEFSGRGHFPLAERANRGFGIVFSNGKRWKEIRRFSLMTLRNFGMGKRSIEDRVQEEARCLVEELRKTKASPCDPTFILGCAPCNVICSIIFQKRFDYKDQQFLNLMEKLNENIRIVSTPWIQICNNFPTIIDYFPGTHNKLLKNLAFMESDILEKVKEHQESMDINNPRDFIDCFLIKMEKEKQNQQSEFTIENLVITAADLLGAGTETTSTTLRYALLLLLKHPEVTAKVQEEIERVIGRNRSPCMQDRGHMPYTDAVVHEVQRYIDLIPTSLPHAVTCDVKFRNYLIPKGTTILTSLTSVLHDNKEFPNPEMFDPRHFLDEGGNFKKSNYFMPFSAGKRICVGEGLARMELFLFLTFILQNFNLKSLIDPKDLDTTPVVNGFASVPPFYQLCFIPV

SMILES | Stabilty [1] [%] | IC50 [2] [nM] | IC50 [3] [nM] | IC50 [4] [nM] | Stabilty [5] [%] | IC50 [6] [nM] | Stabilty [7] [%] | solubility kinetic [8] [µM] | IC50 [9] [nM] | IC50 [10] [nM]
COc1nc(-c2csc(Nc3c4c(nn3C3CCC3)CCCC4)n2)ccc1-n1cnc(C)c1 | 44 | 660 | 590 | 64 | 42 | 1600 | 9.5 | 30 (≈ 13.8 µg/mL) | > 100000 | > 100000
COc1cc(-c2csc(Nc3cc(C(C)(C)C)nn3C)n2)ccc1-n1cnc(C)c1 | 92 | – | – | 253 | 76 | – | 60 | – | – | –
COc1nc(-c2csc(Nc3c4c(nn3C3CCN(C)CC3)CCCC4)n2)ccc1-n1cnc(C)c1 | – | – | – | > 1000 | – | – | – | 92 (≈ 46.4 µg/mL) | – | –
CCn1nc2c(c1Nc1nc(-c3ccc(-n4cnc(C)c4)c(O)n3)cs1)CCCC2 | – | – | – | 468 | – | – | – | – | – | –
CCn1nccc1Nc1nc(-c2ccc(-n3cnc(C)c3)c(OC)n2)cs1 | – | – | – | > 1000 | – | – | – | – | – | –
COc1nc(-c2csc(Nc3c4c(nn3C(C)C)CCC4)n2)ccc1-n1cnc(C)c1 | 34 | – | – | 90 | 56 | – | 23 | 5.7 (≈ 2.48 µg/mL) | – | –
COc1nc(-c2csc(Nc3c4c(nn3C3CCCCC3)CCCC4)n2)ccc1-n1cnc(C)c1 | – | – | – | 63 | – | – | – | < 1.6 | – | –
Cc1cn(-c2ccc(-c3csc(Nc4cc(C(C)(C)C)nn4C)n3)cc2)cn1 | – | – | – | 275 | – | – | – | – | – | –
Cc1cn(-c2ccc(-c3csc(Nc4cc(C(C)(C)C)nn4C)n3)cn2)cn1 | – | – | – | 590 | – | – | – | – | – | –
COc1nc(-c2csc(Nc3c4c(nn3CCCN3CCOCC3)CCCC4)n2)ccc1-n1cnc(C)c1 | 0.7 | – | – | 126 | 6.4 | – | 1.9 | 39 (≈ 20.9 µg/mL) | – | –
CCn1nc2c(c1Nc1nc(-c3ccc(-n4cnc(C)c4)c(OC)n3)cs1)CCC2(C)C | 49 | 48000 | 750 | 109 | 61 | 15000 | 31 | 8.8 (≈ 3.96 µg/mL) | > 100000 | > 100000
CCn1nc2c(c1Nc1nc(-c3ccc(-n4cnc(C)c4)nc3)cs1)CCCC2 | – | – | – | > 1000 | – | – | – | – | – | –
COc1nc(-c2csc(Nc3cc(C(F)(F)F)nn3C(C)(C)C)n2)ccc1-n1cnc(C)c1 | – | – | – | 126 | – | – | – | < 1.6 | – | –
COc1nc(-c2csc(Nc3cc(C(C)(C)C)nn3CCF)n2)ccc1-n1cnc(C)c1 | 67 | 4100 | 40 | 73 | 86 | 3300 | 49 | 3.3 (≈ 1.5 µg/mL) | > 100000 | 64000
COc1nc(-c2csc(Nc3c4c(nn3C3CCOC3)CCCC4)n2)ccc1-n1cnc(C)c1 (racemic) | 70 | – | – | 102 | 42 | – | 2.1 | 19 (≈ 9.07 µg/mL) | – | –
COc1nc(-c2csc(Nc3c4c(nn3CCO)CCC4)n2)ccc1-n1cnc(C)c1 | 73 | 50000 | < 50 | 75 | 86 | 9200 | 42 | 29 (≈ 12.7 µg/mL) | > 100000 | > 100000
CCn1nc2c(c1Nc1nc(-c3ccc(-n4cnc(C)c4)cc3)cs1)CCCC2 | – | – | – | 660 | – | – | – | – | – | –
CCn1nc(C(C)(C)C)cc1Nc1nc(-c2ccc(-n3cnc(C)c3)nc2)cs1 | 87 | – | – | 292 | 60 | – | 43 | < 1.6 | – | –
COCCn1nc2c(c1Nc1nc(-c3ccc(-n4cnc(C)c4)c(OC)n3)cs1)CCCC2 | 29 | – | – | 144 | 45 | – | 1.8 | 20 (≈ 9.31 µg/mL) | – | –
CCn1nc2c(c1Nc1nc(-c3cnc(-n4cnc(C)c4)c(OC)n3)cs1)CCCC2 | – | – | – | 89 | – | – | – | < 1.6 | – | –
COc1nc(-c2csc(Nc3c4c(nn3C(C)(C)C)CCC4)n2)ccc1-n1cnc(C)c1 | 20 | – | – | 62 | 55 | – | 21 | 3.9 (≈ 1.75 µg/mL) | – | –
CCn1nc2c(c1N(C)c1nc(-c3ccc(-n4cnc(C)c4)c(OC)n3)cs1)CCCC2 | – | – | – | 636 | – | – | – | 3.4 (≈ 1.53 µg/mL) | – | –
